The structures appear in SMILES notation. Calls of active or inactive are those of the source. No cut-off for these calls is given here. Bounds are passed on as bounds.

Data set [1] deals with Plasmodium falciparum. Put plainly: Antimalarial activity against synchronized ring stage CQ-sensitive Plasmodium falciparum 3D7 infected in human erythrocytes incubated for 24 hrs followed by compound washout and subsequent compound addition and measured after 48 hrs by YOYO-1 probe-based flow cytometry. The data set is classed as functional, organism-based. For orientation: Flow cytometry measures light scatter and fluorescence of single cells or particles in a stream.

The subject of data set [2] is Plasmodium falciparum. The experiment in a line: Antimalarial activity against synchronized ring stage CQ-resistant Plasmodium falciparum W2 infected in human erythrocytes incubated for 24 hrs followed by compound washout and subsequent compound addition and measured after 48 hrs by YOYO-1 probe-based flow cytometry. The format is functional, organism-based.
Data set [3] is described as follows: Half life in Swiss mouse blood at 1 ug/ml by UPLC-MS analysis. The data set is classed as ADME, tissue-based. The conditions noted are these: whole blood.
Data set [4] is described as follows: Half life in Swiss mouse plasma at 1 ug/ml by UPLC-MS analysis. The data set is classed as ADME, cell-free. In short, it runs like this: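 Fresh whole blood from non-fasted male Swiss outbred mice; plasma separated by centrifugation. Compound spiked to 1 μg/mL final (0.2% DMSO, 0.4% acetonitrile), kept at 37 °C; aliquots taken over 4 h (n=3 per time point), snap-frozen, protein precipitated with acetonitrile, UPLC-MS (ESI+) against matrix calibration standards. Exponential decay fit gives k; half-life = ln(2)/k.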

Data set [5] is described as follows: Drug metabolism in human liver microsomes assessed as N-demethylation at 10 uM measured after 60 mins in presence of NADPH-generating system by UPLC-MS analysis. The format is ADME, Microsome. The conditions noted are these: 1 h.
For data set [6], the system named is Plasmodium berghei. The experiment in a line: Antimalarial activity against Plasmodium berghei ANKA infected in specific pathogen-free C57BL/6 mouse assessed as reduction in parasitemia at 25 to 50 mg/kg, ip administered at 72 hrs post-infection and measured daily up to 35 days post-infection by rapid staining-based microscopic analysis. The data set is classed as functional, organism-based. Summed up:
(§1)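 Peters 4-day suppressive test: female C57BL/6 mice, 8–9 weeks old, inoculated i.p. with 10^6 PbA-parasitized red cells in 200 µL Alsever's medium. Compound in DMSO diluted in saline (50, 25, 12.5, 6.25 mg/kg) or vehicle, 200 µL i.p. at 4, 24, 48 and 72 h. Daily tail-vein smears, Rapid Stain, % parasitemia by microscopy; cure = healthy, no parasitemia at day 35; 5 mice/group, mean ± SEM.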

A short description of data set [7]: Drug metabolism in mouse liver microsomes assessed as N-demethylation at 10 uM measured after 60 mins in presence of NADPH-generating system by UPLC-MS analysis. The format is ADME, Microsome. To be noted: 1 h. A general note: Microsomes from liver hold many membrane-bound enzymes, among them those of drug oxidation.
Another data set deals with T1, Falcipain 2 (Plasmodium falciparum, UniProt Q9N6S8).
T1 sequence (Q9N6S8 whole entry): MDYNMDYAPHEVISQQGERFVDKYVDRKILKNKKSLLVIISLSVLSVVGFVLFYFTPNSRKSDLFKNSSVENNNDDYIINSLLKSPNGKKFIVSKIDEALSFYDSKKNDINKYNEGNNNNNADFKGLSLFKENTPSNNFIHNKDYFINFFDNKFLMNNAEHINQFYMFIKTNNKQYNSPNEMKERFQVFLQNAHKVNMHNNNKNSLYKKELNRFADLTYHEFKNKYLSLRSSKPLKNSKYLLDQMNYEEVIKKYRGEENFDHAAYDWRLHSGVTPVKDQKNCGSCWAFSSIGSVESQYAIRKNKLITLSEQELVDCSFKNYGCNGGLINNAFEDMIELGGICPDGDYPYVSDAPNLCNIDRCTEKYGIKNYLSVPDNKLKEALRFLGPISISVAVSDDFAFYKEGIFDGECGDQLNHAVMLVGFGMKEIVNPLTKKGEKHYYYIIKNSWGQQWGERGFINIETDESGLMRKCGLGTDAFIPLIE
The experiment in a line: Inhibition of Plasmodium falciparum N-terminal His6-tagged falcipain-2 (35 residues) expressed in Escherichia coli M15 pREP4 using Z-Lue-Arg-AMC as substrate measured after 30 mins by spectrofluorometric method. Summed up:
(§2)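 Recombinant heterologously expressed FP2 or FP3; inhibition measured by continuous kinetic cleavage of fluorogenic substrate Z-Leu-Arg-AMC.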

Data set [8] concerns Plasmodium falciparum. Put plainly: Induction of morphological changes in synchronized ring stage Plasmodium falciparum W2 infected in human erythrocytes assessed as swollen food vacuoles with accumulated hemoglobin at 300 nM measured after 36 hrs by Giemsa staining-based photomicrographic method. The data set is classed as functional, organism-based. Summed up: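 Synchronized W2 P. falciparum cultures exposed from ring stage for 36 h to compound (4.5–10,000 nM range), with E-64 and 0.1% DMSO controls; thin smears methanol-fixed, Giemsa-stained and photographed.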

Data set [9] deals with T2, Cysteine protease falcipain-3 (Plasmodium falciparum, UniProt Q9NAW4).
T2 sequence (Q9NAW4 whole entry): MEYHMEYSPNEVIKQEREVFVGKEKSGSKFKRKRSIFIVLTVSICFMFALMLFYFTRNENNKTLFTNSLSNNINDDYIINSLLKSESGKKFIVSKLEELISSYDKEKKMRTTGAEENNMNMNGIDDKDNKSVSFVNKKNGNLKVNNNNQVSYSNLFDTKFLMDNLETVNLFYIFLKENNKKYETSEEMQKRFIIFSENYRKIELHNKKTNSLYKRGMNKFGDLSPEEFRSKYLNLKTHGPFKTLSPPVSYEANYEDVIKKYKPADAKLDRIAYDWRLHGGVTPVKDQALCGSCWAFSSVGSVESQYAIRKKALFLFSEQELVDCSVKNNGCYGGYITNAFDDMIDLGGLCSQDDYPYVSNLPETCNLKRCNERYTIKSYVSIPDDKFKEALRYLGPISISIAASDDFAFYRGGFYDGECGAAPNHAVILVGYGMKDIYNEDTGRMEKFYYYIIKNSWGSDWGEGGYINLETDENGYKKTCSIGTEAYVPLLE
The experiment in a line: Inhibition of Plasmodium falciparum N-terminal His-tagged falcipain-3 (33 residues) expressed in Escherichia coli M15 pREP4 using Z-Leu-Arg-AMC as substrate measured after 30 mins by spectrofluorometric method. In short, it runs like this: as §2

The next data set has as its system HEK293. Put plainly: Cytotoxicity against HEK293 cells assessed as reduction in cell viability at 25 uM measured after 18 hrs by alamar blue assay. The format is cell-based. The conditions noted are these: human, hek293, 18 h. In general terms: Resazurin is reduced to fluorescent resorufin, in cell work by metabolically active cells.
Data set [10] has as its system Plasmodium berghei. Put plainly: Antimalarial activity against Plasmodium berghei ANKA infected in specific pathogen-free C57BL/6 mouse assessed as reduction in disease severity at 100 mg/kg, po administered once daily for 4 days measured up to 35 days post-infection by rapid staining-based microscopic analysis. The format is functional, organism-based. Summed up: (§3)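 Female C57BL/6 mice, 8–9 weeks old, inoculated i.p. with 10^6 P. berghei ANKA-parasitized red cells. Compound dissolved in DMSO, diluted in 154 mM NaCl, given by oral gavage at 100 mg/kg on days 4, 5, 6 and 7 post-infection. Tail-vein thin smears stained with Rapid Stain, % parasitemia by microscopy; mice euthanized at signs of severe disease.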

Data set [11] relates to Plasmodium berghei. The experiment in a line: Antimalarial activity against Plasmodium berghei ANKA infected in specific pathogen-free C57BL/6 mouse assessed as reduction in parasitemia at […] to 12.5 mg/kg, ip administered at 72 hrs post-infection and measured daily up to 35 days post-infection by rapid staining-based microscopic analysis. The format is functional, organism-based. In short, it runs like this:
as §1

Data set [12] concerns Plasmodium berghei. The experiment in a line: Antimalarial activity against Plasmodium berghei ANKA infected in specific pathogen-free C57BL/6 mouse assessed as mouse survival at 25 to 50 mg/kg, ip administered at 72 hrs post-infection by rapid staining-based microscopic analysis.
Data set [13] has as its system Plasmodium berghei. The experiment in a line: Antimalarial activity against Plasmodium berghei ANKA infected in specific pathogen-free C57BL/6 mouse assessed as reduction in parasitemia at 100 mg/kg, po administered once daily for 4 days measured up to 35 days post-infection by rapid staining-based microscopic analysis. The data set is classed as functional, organism-based. Summed up:
as §3

Data set [14] in a line: Drug metabolism in human liver microsomes assessed as N,N-bis-demethylation at 10 uM measured after 60 mins in presence of NADPH-generating system by UPLC-MS analysis. The format is ADME, Microsome. To be noted: 1 h.
In data set [15] the test system is Plasmodium berghei. The experiment in a line: Antimalarial activity against Plasmodium berghei ANKA infected in specific pathogen-free C57BL/6 mouse assessed as reduction in parasitemia at 50 mg/kg, ip administered once daily for 4 days measured up to 35 days post-infection by rapid staining-based microscopic analysis. The data set is classed as functional, organism-based. Summed up: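 Established-infection model: female C57BL/6 mice inoculated i.p. with 10^6 PbA-parasitized red cells; compound in DMSO diluted in saline given i.p. at 50 mg/kg on days 4, 5, 6 and 7 post-infection, chloroquine 50 mg/kg as comparator, vehicle controls; 7 mice per group. Tail-vein smears, % parasitemia by microscopy, mean ± SEM; survival recorded.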

The nature of data set [16]: Drug metabolism in mouse liver microsomes assessed as N,N-bis-demethylation at 10 uM measured after 60 mins in presence of NADPH-generating system by UPLC-MS analysis. The data set is classed as ADME, Microsome. The conditions noted are these: 1 h.
Data set [17] in a line: Intrinsic clearance in mouse liver microsomes assessed per mg protein at 1 uM measured after 60 mins in presence of NADPH-generating system by UPLC-MS analysis. The format is ADME, Microsome. The conditions noted are these: read-out: CLH.
Data set [18] has as its system Plasmodium berghei. The experiment in a line: Antimalarial activity against Plasmodium berghei ANKA infected in specific pathogen-free C57BL/6 mouse assessed as reduction in parasitemia at 12.5 to 50 mg/kg, ip administered at 72 hrs post-infection and measured daily up to 35 days post-infection by rapid staining-based microscopic analysis. The format is functional, organism-based. In short, it runs like this:
as §1

As for `COC1=CC(=O)N(C(=O)/C=C/[C@H](C)NC(=O)[C@H](CC(C)C)NC(=O)[C@H](CC(C)C)NC(=O)C2CCN(C)CC2)[C@H]1Cc1c[nH]c2ccccc12.O=C(O)C(F)(F)F`, the IC50 is 42 nM in the data set on Plasmodium falciparum [1], 49 nM in the data set with Plasmodium falciparum [2], 29 nM at Falcipain 2 and 79 nM in data set [9]. Further, the half-life at 1 ug/ml in data set [3] worked out at 0.283 h; in data set [4], 1.37 h. Further, the Drug metabolism entry in [5] and in data set [7] was “Metabolite_Detected” each time. The result in the data set on Plasmodium berghei [6] and in the data set with Plasmodium falciparum [8] was Active. In addition, the Activity entry in the data set with HEK293 is recorded as “Non-Toxic”.
Consider `COC1=CC(=O)N(C(=O)/C=C/[C@H](CCc2ccccc2)NC(=O)[C@H](CC(C)C)NC(=O)[C@H](CC(C)C)NC(=O)[C@H](C(C)C)N(C)C)[C@H]1Cc1c[nH]c2ccccc12.O=C(O)C(F)(F)F`, for which the outcome in the data set on Plasmodium berghei [10], with Plasmodium berghei [11], in the data set on Plasmodium berghei [13], in the data set with Plasmodium berghei [15] and with Plasmodium falciparum [8] was Active. Besides, the IC50 came to 1 nM with Plasmodium falciparum [1], 4 nM in the data set with Plasmodium falciparum [2], 33 nM against Falcipain 2 and 112 nM in [9]. In addition, the Survival in the data set with Plasmodium berghei [12] was above 35 days. Moreover, the half-life at 1 ug/ml in data set [3] amounted to 4.55 h; in data set [4], 6.22 h. Also, the Drug metabolism entry in [14] and in data set [16] was “Metabolite_Detected” each time. Also, in data set [17], the microsomal CLint at 1 µM was determined as 787 µL/min/mg. Further, the Activity entry in the data set with HEK293 is listed as “Non-Toxic”.
With `COC1=CC(=O)N(C(=O)/C=C/[C@H](C)NC(=O)[C@H](CC(C)C)NC(=O)[C@H](CC2CCCCC2)NC(=O)C2CCN(C)CC2)[C@H]1Cc1c[nH]c2ccccc12.O=C(O)C(F)(F)F`, the result with Plasmodium berghei [18] and with Plasmodium falciparum [8] was Active. The IC50 in the data set on Plasmodium falciparum [1] worked out at 26 nM; in the data set on Plasmodium falciparum [2] it was 28 nM; against Falcipain 2, 31 nM; in [9], 117 nM. In addition, the results for the half-life at 1 ug/ml in data set [3] and in data set [4] were 0.683 h and 2.1 h, respectively. In addition, the Drug metabolism result in data set [5] and in data set [7] was “Metabolite_Detected” throughout. For the same molecule, the Activity result with HEK293 is reported as “Non-Toxic”.

The term IC50 denotes the concentration at which inhibition is half-maximal. By half-life is commonly meant the time in which the quantity being followed falls by half. A lower half-life goes with rapid decline.
